Legend:
[1] = biological target: T1, Mu-type opioid receptor (Homo sapiens, UniProt P35372); assay: Displacement of [3H]naloxone from human mu opioid receptor expressed in CHOK1 cells; format: cell-based, CHO-K1
Procedure, shortened: (§1)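 Membranes in Tris-HCl pH 7.4 + 0.06% BSA, premixed with wheatgerm agglutinin SPA beads; radioligand solution 10 nmol/L (stock), ~25% DMSO in added solutions. Incubated 150 min at rt, centrifuged 20 min at 500 rpm, counted by scintillation proximity. Naloxone defines non-specific binding. Ki determined where inhibition at 10 µM exceeded 50%.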

[2] = biological target: T2, Delta-type opioid receptor (Homo sapiens, UniProt P41143); assay: Displacement of [3H]deltorphine 2 from human delta opioid receptor expressed in CHOK1 cells at 10 uM; format: cell-based; settings: CHO-K1
Procedure, shortened: (§2)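 Membranes diluted 1:87 in 50 mmol/L Tris-HCl, 5 mmol/L MgCl2, pH 7.4; radioligand solution 10 nmol/L (stock), 0.5% DMSO. Incubated 120 min at rt, filtered through PEI-soaked GF/B filters, washed three times with cold buffer, dried 1 h at 55 °C, scintillation counted. Naloxone defines non-specific binding. Ki determined where inhibition at 10 µM exceeded 50%.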

[3] = biological target: T1, Mu-type opioid receptor; assay: Displacement of [3H]naloxone from human mu opioid receptor expressed in CHOK1 cells at 10 uM; format: cell-based; settings: CHO-K1; procedure, shortened: as §1
[4] = biological target: T3, Kappa-type opioid receptor (Homo sapiens, UniProt P41145); assay: Displacement of [3H]C1-977 from human kappa opioid receptor expressed in HEK293 cells at 10 uM; format: cell-based
Procedure, shortened: (§3)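 SPA format as for mu: membranes diluted 1:34 in 50 mmol/L Tris-HCl, 0.05% NaN3, pH 7.4, mixed with wheatgerm agglutinin SPA beads; 150 min at rt, centrifugation, scintillation counting. Ki determined where inhibition at 10 µM exceeded 50%.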

[5] = biological target: Nociceptin receptor (Homo sapiens) (UniProt P41146); assay: Displacement of [3H]nociceptin from human ORL1 receptor expressed in HEK293 cells at 10 uM; format: cell-based
[6] = biological target: T3, Kappa-type opioid receptor; assay: Displacement of [3H]C1-977 from human kappa opioid receptor expressed in HEK293 cells; format: cell-based; procedure, shortened: as §3
[7] = biological target: T2, Delta-type opioid receptor; assay: Displacement of [3H]deltorphine 2 from human delta opioid receptor expressed in CHOK1 cells; format: cell-based, CHO-K1
Procedure, shortened: as §2, with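 “binding.” for “binding. Ki determined where inhibition at 10 µM exceeded 50%.”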

T2 sequence (P41143 whole entry): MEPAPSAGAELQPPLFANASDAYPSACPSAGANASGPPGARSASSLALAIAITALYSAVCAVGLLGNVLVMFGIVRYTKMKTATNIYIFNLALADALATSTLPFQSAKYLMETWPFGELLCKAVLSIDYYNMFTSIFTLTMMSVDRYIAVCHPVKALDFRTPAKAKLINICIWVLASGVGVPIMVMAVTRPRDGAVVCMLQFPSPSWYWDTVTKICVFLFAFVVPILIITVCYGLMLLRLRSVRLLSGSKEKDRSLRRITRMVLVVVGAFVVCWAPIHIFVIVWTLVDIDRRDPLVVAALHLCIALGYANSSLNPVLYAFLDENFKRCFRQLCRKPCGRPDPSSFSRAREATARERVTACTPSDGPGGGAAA
T3 sequence (P41145 whole entry): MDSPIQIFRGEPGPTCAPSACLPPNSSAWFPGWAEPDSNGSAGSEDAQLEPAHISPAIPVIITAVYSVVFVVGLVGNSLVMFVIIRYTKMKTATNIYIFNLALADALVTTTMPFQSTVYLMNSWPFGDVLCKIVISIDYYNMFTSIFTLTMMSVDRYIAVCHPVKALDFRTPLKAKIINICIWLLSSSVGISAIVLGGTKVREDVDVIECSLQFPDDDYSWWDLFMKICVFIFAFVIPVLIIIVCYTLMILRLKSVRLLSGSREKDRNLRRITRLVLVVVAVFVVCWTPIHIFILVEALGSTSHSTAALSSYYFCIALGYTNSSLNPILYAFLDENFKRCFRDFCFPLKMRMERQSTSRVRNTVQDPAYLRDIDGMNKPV
Nociceptin receptor (Homo sapiens), sequence (P41146 whole entry): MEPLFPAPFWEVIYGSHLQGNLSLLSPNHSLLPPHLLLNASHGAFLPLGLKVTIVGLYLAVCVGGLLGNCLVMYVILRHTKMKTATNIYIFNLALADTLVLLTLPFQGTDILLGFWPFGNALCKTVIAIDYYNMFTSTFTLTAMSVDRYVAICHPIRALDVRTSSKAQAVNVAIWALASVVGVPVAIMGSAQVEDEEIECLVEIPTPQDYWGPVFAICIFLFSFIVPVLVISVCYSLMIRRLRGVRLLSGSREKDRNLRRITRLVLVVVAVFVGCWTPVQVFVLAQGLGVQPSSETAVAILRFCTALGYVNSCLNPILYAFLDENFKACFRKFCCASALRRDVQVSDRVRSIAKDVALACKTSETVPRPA
T1 sequence (P35372 whole entry): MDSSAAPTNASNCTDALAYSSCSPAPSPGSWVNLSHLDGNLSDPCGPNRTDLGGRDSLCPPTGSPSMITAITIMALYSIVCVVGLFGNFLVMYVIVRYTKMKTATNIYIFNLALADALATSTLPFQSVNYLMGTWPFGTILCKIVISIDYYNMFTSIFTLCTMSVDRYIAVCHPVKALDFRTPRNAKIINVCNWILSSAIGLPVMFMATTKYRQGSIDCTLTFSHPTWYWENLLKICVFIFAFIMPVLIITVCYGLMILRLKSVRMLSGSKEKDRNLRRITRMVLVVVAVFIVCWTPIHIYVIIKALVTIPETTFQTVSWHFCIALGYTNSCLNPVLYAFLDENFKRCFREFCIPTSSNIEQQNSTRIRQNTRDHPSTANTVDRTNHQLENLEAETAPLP

SMILES	Ki [1]	inhibition [2]	inhibition [3]	inhibition [4]	inhibition [5]	Ki [6]	Ki [7]
CCCN1C[C@@H]2[C@H](c3ccccc3)CC[C@H]1CN2Cc1ccc(C(=O)N(CC)CC)cc1	5700 nM	4%	61%	63%	1%	2400 nM	
C=CCN1C[C@@H]2C(c3ccccc3)=CC[C@H]1CN2Cc1ccc(C(=O)N(CC)CC)cc1	6800 nM	14%	56%	76%	9%	890 nM	
C=CCN1C[C@H]2C(c3ccccc3)=CC[C@@H]1CN2Cc1ccc(C(=O)N(CC)CC)cc1	250 nM	87%	91%	31%	< 10%		740 nM
C=CCN1C[C@@H]2[C@H](c3ccccc3)CC[C@H]1CN2Cc1ccc(C(=O)N(CC)CC)cc1	7300 nM	6%	56%	73%	7%	1700 nM	
C=CCN1C[C@@H]2[C@@H](c3ccccc3)CC[C@H]1CN2Cc1ccc(C(=O)N(CC)CC)cc1	6320 nM	34%	58%	76%	14%	1100 nM	
CCCN1C[C@@H]2[C@@H](c3ccccc3)CC[C@H]1CN2Cc1ccc(C(=O)N(CC)CC)cc1		4%	44%	49%	3%		
CCCN1C[C@@H]2C(c3ccccc3)=CC[C@H]1CN2Cc1ccc(C(=O)N(CC)CC)cc1		20%	55%	22%	45%		

From ChEMBL document CHEMBL1143969, “Synthesis and pharmacological evaluation of bicyclic SNC80 analogues with separated benzhydryl moiety” (Bioorg Med Chem, 2008)
